Compound activity: PubChem, The Scripps Research Institute Molecular Screening Center
CTSL1 counter: counter-screen for PFM18AAP inhibitors: inhibitors of F. hepatica cathepsin L1. AID 1906. inhibition, % at 5.96 µM. recombinant F. hepatica cathepsin L1, Z-Leu-Arg-MCA fluorescence. 300,000 tested, 0.49% active;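 active = inhibition above the mean of all tested compounds plus 3 SD, set per screening campaign, cut at about 17% in these data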
PAD4 FP inh: PAD4 (human) enzyme inhibition | recombinant PAD4, RCA probe fluorescence polarization | inhibition, % at 6.36 µM | 330,000 tested, 0.41% active;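 active = percent inhibition above a cutoff equal to the mean of all tested compounds plus 3 SD, cut at about 15% in these data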
TDP2 absorb: TDP2 (human) inhibition, absorbance primary screen; O95551; recombinant TDP2, T5PNP hydrolysis, p-nitrophenol absorbance 415 nm; inhibition, % at 12.8 µM; 370,000 tested, 0.34% active;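 active = inhibition above the mean of all tested compounds plus 3 SD, set per campaign, cut at about 25% in these data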
Target sequence (O95551 whole entry, looked up): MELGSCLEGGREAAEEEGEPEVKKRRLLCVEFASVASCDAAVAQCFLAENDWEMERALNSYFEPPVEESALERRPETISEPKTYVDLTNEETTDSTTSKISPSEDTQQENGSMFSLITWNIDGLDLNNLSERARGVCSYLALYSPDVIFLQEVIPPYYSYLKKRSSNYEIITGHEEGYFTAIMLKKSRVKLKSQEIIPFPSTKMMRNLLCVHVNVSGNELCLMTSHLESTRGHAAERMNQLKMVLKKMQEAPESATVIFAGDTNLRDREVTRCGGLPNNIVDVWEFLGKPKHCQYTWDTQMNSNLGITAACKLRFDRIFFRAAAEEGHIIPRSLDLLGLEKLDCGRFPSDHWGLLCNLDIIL
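Test system: human TDP2 enzyme; Input: 120 nM TDP2 per well; Buffer or medium: Mg2+-containing Tris-HCl buffer, pH 7.5; Reagent: 5 mM T5PNP; Dosing: 12.8 µM single point, 1% DMSO; Incubation: reaction 2 h, 37 °C; Detection: p-Nitrophenol epi absorbance; Read-out: % inhibition relative to enzyme-containing and enzyme-free wells; Replicates: single well per compound.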
GSTO1 inh: counter-screen for RBBP9 inhibitors: inhibitors of human GSTO1; recombinant GSTO1, activity-based probe fluorescence polarization; inhibition, % at 5.96 µM; 300,000 tested, 1.1% active; P78417; AID 1974;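 active = inhibition above the campaign mean inhibition plus 3 SD, cut at about 35% in these data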
Target sequence (P78417 whole entry, looked up): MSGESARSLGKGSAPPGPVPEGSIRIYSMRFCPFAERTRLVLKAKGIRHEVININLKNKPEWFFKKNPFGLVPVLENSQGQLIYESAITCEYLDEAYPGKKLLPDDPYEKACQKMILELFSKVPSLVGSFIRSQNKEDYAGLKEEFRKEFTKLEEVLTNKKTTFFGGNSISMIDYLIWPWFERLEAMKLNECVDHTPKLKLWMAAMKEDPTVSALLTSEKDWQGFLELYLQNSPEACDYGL
TDP2 confirm: confirmation of human TDP2 inhibitors; inhibition, % at 12.8 µM; recombinant human TDP2, absorbance read-out; shares compounds with TDP2 absorb; AID 743263; 1,100 tested, 22% active; in the data active = inhibition above about 25%
A number is an active result; i = inactive; nt = no result given. Most compounds without a hit are left out; they make up all but 1.4% or so of the library.

SMILES	CTSL1 counter	PAD4 FP inh	TDP2 absorb	GSTO1 inh	TDP2 confirm
O=C(NC(Cc1ccc(F)cc1)C(=O)O)c1ccccc1 (stereo unspecified)	i	i	i	i	nt
COCC(C)n1c(C)cc(C(=O)COC(=O)CCc2nc3ccccc3c(=O)[nH]2)c1C (stereo unspecified)	i	i	31	i	i
c1ccc(COc2cccc(CNCc3cccnc3)c2)cc1	i	i	i	i	nt
CCOCCCNC(=O)Cn1cc2c(n1)-c1c(oc(C(=O)N3CCCC3)c1C)CC2	nt	nt	38	nt	i
O=C(OCCCCSc1nnc(-c2cccc3ccccc23)o1)c1ccc(F)cc1	nt	nt	i	nt	nt
O=C1C=C(Nc2ccccc2)C(=O)c2ccccc21	i	i	i	i	nt
CC(C)(C)OC(=O)NCCCCC1=CC2=CC(=O)C(C)(OC(=O)c3cnc4ccccc4n3)C(=O)C2=CO1 (stereo unspecified)	i	i	nt	i	nt
COc1ccccc1-n1ccnc(SCC(=O)NCc2ccccc2Cl)c1=O	i	i	29	i	i
COc1cc(C(=S)N2CCCCC2)ccc1OCC(=O)Nc1ccc(F)cc1	i	i	51	i	i
COC(=O)CCC(=O)OC1(C)C(=O)C=C2C=C(C3CC3)N(Cc3ccc(OC)cc3)C=C2C1=O (stereo unspecified)	i	i	i	i	nt
C[C@@H]1CCCCO[C@@H](CN(C)CC2CCCCC2)[C@@H](C)CN([C@H](C)CO)C(=O)c2cc(NC(=O)Nc3ccc4c(c3)OCO4)ccc2O1	nt	nt	i	nt	nt
CN1C(=O)NC(c2ccc([N+](=O)[O-])cc2)C2=C1CC(C)(C)CC2=O (stereo unspecified)	i	i	i	i	nt
CCOC(=O)Cc1csc(NC(=O)NC2(C(F)(F)F)Oc3ccccc3O2)n1	i	i	i	i	nt
CCc1nnc(N/N=C/c2cc(C)c(C)cc2C)n1N	nt	nt	65	nt	i
CCOC(=O)[C@@]12CN(C(=O)OC(C)(C)C)CC=C1N(Cc1ccc(OC)cc1)C(=O)[C@H]2CC(=O)NCc1ccc(C)o1	nt	nt	i	nt	nt
O=c1[nH]c(Nc2ccccn2)cc2ccccc12	i	i	49	i	27
Cc1ccc(Cn2cc(CN3[C@H](Cc4ccccc4)COc4cc(Br)ccc4S3(=O)=O)nn2)cc1	nt	nt	i	nt	nt
O=C(CSc1nnc(-c2ccco2)n1-c1ccc(Cl)cc1)Nc1ccc(S(=O)(=O)Nc2nccs2)cc1	nt	nt	i	nt	nt
OC(CNCc1ccc(Cl)cc1)COc1ccccc1 (stereo unspecified)	i	i	25	i	i
O=C(C1=C(O)C(=O)N(CC2CCCO2)C1c1cccc(O)c1)c1ccco1 (stereo unspecified)	i	i	27	i	i
C=CCN1[C@@H](C)COc2cccc(N3CCCC3)c2S1(=O)=O	nt	nt	i	nt	nt
COc1ccc2nc(NC(=O)CN3C(=O)NC4(CCCC4)C3=O)sc2c1	i	i	63	i	i
Cc1cc(-c2ccc(C)c(S(=O)(=O)NCc3ccc(OC(C)C)cc3)c2)on1	i	i	32	i	i
Cc1cccc(N(Cc2cc(=O)[nH]c3ccccc23)C(=O)C(C)C)c1	i	i	i	i	nt
C[C@@H]1CN([C@@H](C)COC(=O)C(C)(C)C)C(=O)c2cc(NC(=O)Nc3ccccc3)ccc2O[C@@H](C)CCCCO[C@H]1CN(C)S(=O)(=O)c1ccc(F)cc1	nt	nt	i	nt	nt
SMILES	CTSL1 counter	PAD4 FP inh	TDP2 absorb	GSTO1 inh	TDP2 confirm
CN1C(=O)NC(c2ccccc2[N+](=O)[O-])C2=C1CC(C)(C)CC2=O (stereo unspecified)	i	i	31	i	i
COc1ccc2nc(NC(=O)CSc3ccccc3)sc2c1	i	i	26	i	i
CC1(OC(=O)c2ccc(Cl)nc2)C(=O)C=C2C=C(C3CC3)OC=C2C1=O (stereo unspecified)	i	i	nt	i	nt
COc1ccc(Oc2nc3ccccc3n3cccc23)cc1	i	i	i	i	nt
COC(=O)C[C@@H]1CC[C@H](NC(=O)Cc2ccccn2)[C@@H](CO)O1	nt	nt	28	nt	i
CN1CCN(c2ccc3c(c2)Oc2ccccc2CN(Cc2cn(Cc4ccccc4C(F)(F)F)nn2)S3(=O)=O)CC1	nt	nt	i	nt	nt
CC(=O)Nc1nc2cc([N+](=O)[O-])ccc2s1	nt	i	35	nt	i
Cc1cc(C)c2c(c1)NC(C(=O)O)C1CC=CC21 (stereo unspecified)	i	i	i	i	nt
Cc1ccc2[nH]c3ccccc3c(=O)c2c1	i	i	i	i	nt
Cc1ccc(CN2CCC(N3CC(C)OC(C)C3)CC2)cc1 (stereo unspecified)	nt	nt	25	nt	i
CCCCC#CC(CC)NCc1ccc(OC)cc1OC (stereo unspecified)	nt	nt	i	nt	nt
COc1ccc(-n2c(NC(=O)c3ccco3)c(C#N)c3nc4ccccc4nc32)cc1	i	i	60	i	67
CCN(CCCNS(=O)(=O)c1cc(-c2cc(C)no2)ccc1C)Cc1ccccc1	i	i	47	i	i
COc1ccc(-n2ccnc(SCC(=O)NCc3ccccc3Cl)c2=O)cc1	i	i	i	i	nt
COC(=O)[C@]1(C)N[C@H](CN(C)C(=O)Nc2ccc(OC)cc2)[C@@H]2C(=O)N(C)C(=O)[C@@H]21	nt	i	48	nt	i
O=C(NCc1ccco1)/C(=C\c1ccco1)NC(=O)c1ccc(Br)o1	i	i	i	i	nt
CCCCCNC(=O)C(C1CC1)n1c(=O)c(-c2ccco2)nc2ccccc21 (stereo unspecified)	nt	nt	54	nt	i
COC(=O)[C@H](CC(C)C)N(CCCc1cn(CC2CCCCC2)nn1)S(=O)(=O)c1ccccc1Br	nt	nt	i	nt	nt
O=C(O)CS(=O)(=O)c1ccc(Oc2ccc(S(=O)(=O)CC(=O)O)cc2)cc1	i	i	i	i	nt
CCOC(=O)[C@@]12CCCC3=C1N(CCC3)C(=O)[C@H]2CC(=O)N1CCC(c2ccccc2)CC1	nt	nt	i	nt	nt
COc1ccccc1CNC(=O)NC1CCN(CC(=O)Nc2ccc3c(c2)OCCO3)CC1	nt	nt	i	nt	nt
O=C1CC(c2ccccc2)=NN1c1ccccc1	nt	nt	65	nt	i
O=C(O)c1cc(O)c2c(c1)[C@H]([C@H]1c3cc(C(=O)O)cc(O)c3C(=O)c3c(O[C@@H]4O[C@H](CO)[C@@H](O)[C@H](O)[C@H]4O)cccc31)c1cccc(OC3O[C@H](CO)[C@@H](O)[C@H](O)[C@H]3O)c1C2=O (stereo partly specified)	i	i	46	72	51
O=C(CCc1nc(-c2ccc(Cl)cc2)no1)OCc1ccc(Br)cc1	i	i	40	i	i
COc1ccc2c(c1)CCCN2C(=O)C1CCCN(S(=O)(=O)c2ccccc2)C1 (stereo unspecified)	nt	nt	i	nt	nt
SMILES	CTSL1 counter	PAD4 FP inh	TDP2 absorb	GSTO1 inh	TDP2 confirm
Cc1ccc(CNC(=O)CN(C(=O)C2(C)CC(=O)N=C3C=CC=CN32)c2cc(C)ccc2C)cc1 (stereo unspecified)	i	i	26	i	i
O=C(O)c1ccc(NS(=O)(=O)c2cc(Cl)ccc2Cl)cc1O	i	i	29	i	i
CCOC(=O)C(=O)C1=CN(Cc2ccccc2)C=C(C#N)C1	i	i	27	i	i
CC[C@H](C)[C@H](NC(N)=O)C(=O)NCCc1ccc(OC)c(OC)c1	i	i	25	i	i
COc1cc(CCNC2=CC(=O)c3ncccc3C2=O)ccc1O	nt	nt	29	nt	35
CCN(CC)c1ccc(C=Nc2ccc(C)cc2)c(O)c1	i	i	i	i	nt
CCN(CC)CCNC(=O)c1c(O)c2cc(OC)c(OC)cc2[nH]c1=O	i	i	25	i	i
